In ChEMBL document CHEMBL1141653, “New bis(2-aminoimidazoline) and bisguanidine DNA minor groove binders with potent in vivo antitrypanosomal and antiplasmodial activity” (J Med Chem, 2008):

What was measured:
Ferriprotoporphyrin IX [1] = experiment: Inhibition of ferriprotoporphyrin 9 biomineralization; format: functional
Summary of the method: (§1)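 β-Hematin formation: hemin chloride (0.5 mg/mL in DMSO) with 0.5 M sodium acetate pH 4.4 and drug dilutions, 37 °C for 18–24 h. Pellet washed with DMSO, dissolved in 0.1 N NaOH, A405 read. Percent inhibition relative to solvent control. IC₅₀ derived, or percent inhibition at 1 mg/mL (highest concentration) given when no IC₅₀.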

[2] = Selectivity index, ratio of IC50 for rat L6 cells to IC50 for Plasmodium falciparum K1; format: functional
Summary of the method: (§2)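 Ratio of the IC₅₀ on L-6 rat skeletal myoblasts to the parasite IC₅₀. Cytotoxicity measured in RPMI 1640 with L-glutamine and 10% FBS, serial dilutions 90 to 0.123 µg/mL, duplicate. After 72 h, Alamar blue (resazurin) added for 2 h. Fluorescence read at ex 536 / em 588 nm.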

Plasmodium falciparum = experiment: Antiplasmodial activity against Plasmodium falciparum K1 in [3H]hypoxanthine incorporation assay; format: functional, organism-based; conditions: K1, 72 h
Summary of the method: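 K1 erythrocytic stages in RPMI 1640 without hypoxanthine with AlbuMax, human A⁺ red cells at 2.5% hematocrit, 0.3% parasitemia. Compounds taken from 10 mg/mL DMSO stock, tested as serial doubling dilutions at 37 °C in 4% CO₂/3% O₂/93% N₂. After 48 h, ³H-hypoxanthine (0.5 µCi) added for 24 h more; incorporation by scintillation counting. IC₅₀ from sigmoidal curves.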

L6 = experiment: Cytotoxicity against rat L6 cells; format: cell-based
[3] = test system: Trypanosoma brucei rhodesiense; experiment: Antitrypanosomal activity against Trypanosoma brucei rhodesiense STIB900; format: functional, organism-based
Summary of the method: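 Bloodstream forms (10⁴ per well) in MEM with 15% heat-inactivated horse serum, 25 mM HEPES, 2-mercaptoethanol, hypoxanthine. 3-fold serial dilutions from 90 to 0.123 µg/mL, in duplicate. Incubation 72 h at 37 °C, 5% CO₂. Resazurin then added for 2–4 h more. Fluorescence read at ex 536 / em 588 nm.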

[4] = Binding affinity for DNA assessed as thermal melting temperature
Summary of the method: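 Thermal melting of poly(dA)·poly(dT): DNA at 40 µM base with compound at 12 µM (ratio 0.3) in MES 0.01 M / EDTA 0.001 M buffer, pH 6.25. A260 followed from 20 to 95 °C at 0.5 °C/min. Value is ΔTm.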

[5] = Selectivity index, ratio of IC50 for rat L6 cells to IC50 for Trypanosoma brucei rhodesiense STIB900; format: functional; summary of the method: as §2
Ferriprotoporphyrin IX [6] = experiment: Inhibition of ferriprotoporphyrin 9 biomineralization at 1 mg/ml; format: functional; summary of the method: as §1

Structure (SMILES)	IC50 (Ferriprotoporphyrin IX [1]) [µM]	IC50 (Plasmodium falciparum) [µM]	IC50 [3] [µM]	ΔTm [4] [°C]	Ratio IC50 [2]	IC50 (L6) [µM]	Ratio IC50 [5]	inhibition (Ferriprotoporphyrin IX [6]) [%]
CCCCC[P+](CCCCC)(CCCCC)Cc1ccc(C(=O)c2ccc(C[P+](CCCCC)(CCCCC)CCCCC)cc2)cc1.[Br-].[Br-]	219	0.053	0.414	1.2	223	11.8	29	
c1cc(N2CCCCC2)ccc1NC1=NCCN1		12	50.4			> 283		
c1ccc(Sc2ccc(NC3=NCCN3)cc2)cc1		1.2	1.9			28.5		
CCN(CC)c1ccc(NC2=NCCN2)cc1		15	40.1			> 444		
CN(C)c1ccc(NC2=NCCN2)cc1		> 18	46.6			> 324		
CC(C)(C)OC(=O)N1CCN(C(=O)OC(C)(C)C)C1=Nc1ccc(Nc2ccc(N=C3N(C(=O)OC(C)(C)C)CCN3C(=O)OC(C)(C)C)cc2)cc1	171	0.059	0.048		166	9.8		
CC(C)(C)OC(=O)N1CCN(C(=O)OC(C)(C)C)C1=Nc1ccc(S(=O)(=O)c2ccc(N=C3N(C(=O)OC(C)(C)C)CCN3C(=O)OC(C)(C)C)cc2)cc1		0.055	2.6		1025	56.4		27
CC(C)(C)OC(=O)/N=C(/NC(=O)OC(C)(C)C)Nc1ccc(Nc2ccc(N/C(=N\C(=O)OC(C)(C)C)NC(=O)OC(C)(C)C)cc2)cc1		0.077	0.47		48	3.7		45
c1ccc(Cc2ccc(NC3=NCCN3)cc2)cc1		1.7	4.9			73		
c1ccc(NC2=NCCN2)cc1		> 25	182			> 455		
Cc1ccc(NC2=NCCN2)cc1		> 23	262			> 425		
c1cc2c(cc1NC1=NCCN1)CCC2		5.3	9.2			> 378		
Cc1ccc(NC2=NCCN2)cc1C		17.1	49.8			> 398		
COc1ccc(NC2=NCCN2)cc1OC		14.8	84.2			> 349		
c1ccc(Oc2ccc(NC3=NCCN3)cc2)cc1		5.7	5			167		
CC(=O)c1ccc(NC2=NCCN2)cc1		5.7	54.6			> 375		
Nc1nc(N)nc(Nc2ccc([As]3SCC(CO)S3)cc2)n1 (stereo unspecified) [MELARSOPROL]		5.5						
N=C(N)c1ccc(OCCCCCOc2ccc(C(=N)N)cc2)cc1				32.3				
O=S(=O)(c1ccc(NC2=NCCN2)cc1)c1ccc(NC2=NCCN2)cc1		5.6	32.4	12.1	>35	> 196	>6	
c1ccc(Nc2ccc(NC3=NCCN3)cc2)cc1		0.549	1.2			90.7		
O=C(c1ccccc1)c1ccc(NC2=NCCN2)cc1		5.2	9.4			226		
CSc1ccc(NC2=NCCN2)cc1		1.7	7.3			174		
O=C(c1ccc(NC2=NCCN2)cc1)c1ccc(NC2=NCCN2)cc1	117	0.129	2.05		>1658	> 214		
c1cc2c(cc1NC1=NCCN1)OCO2		> 20	93.5			> 372		
Nc1ccc(NC2=NCCN2)cc1		15				> 423		
c1cc2c(cc1NC1=NCCN1)OCCO2		> 19	68.4			> 351		

Now from value to molecule, other results behind:

IC50 (Ferriprotoporphyrin IX [1]) [µM]	IC50 (Plasmodium falciparum) [µM]	IC50 [3] [µM]	ΔTm [4] [°C]	Structure (SMILES)	Ratio IC50 [2]	IC50 (L6) [µM]	Ratio IC50 [5]	inhibition (Ferriprotoporphyrin IX [6]) [%]
	13.3	87.4		N=C(N)Nc1ccc(C(=O)Nc2ccccc2)cc1		> 309		
	0.0023	0.024		N=C(N)Nc1ccc2c(c1)Cc1cc(NC(=N)N)ccc1-2	2043	4.7	196	
	> 15	42.9		O=C(Nc1ccccc1)c1ccc(NC2=NCCN2)cc1		> 284		
	> 26	311		N=C(N)Nc1ccc(N)cc1		132		
	0.046	0.196	22.1	N=C(N)Nc1ccc(Oc2ccc(NC(=N)N)cc2)cc1	36	1.64	8	0
	7.9	18.8		N=C(N)Nc1ccc(Oc2ccccc2)cc1		59.9		
	> 19	20.1		CN(C)c1ccc(NC(=N)N)cc1		> 358		
	3.1	2.6		S=C(Nc1ccccc1)Nc1ccc(NC2=NCCN2)cc1		91.1		
	> 15	94.7		O=C(Nc1ccc(NC2=NCCN2)cc1)c1ccccc1		> 284		
686	0.607	0.538	23	Cl.N=C(N)Nc1ccc(NC(=S)Nc2ccc(NC(=N)N)cc2)cc1	26	15.5	29	
	4.1	32.9		N=C(N)Nc1ccc(NC(=O)Nc2ccccc2)cc1		> 234		
	> 27	164		Cc1ccc(NC(=N)N)cc1		> 484		
	0.95	0.99		N=C(N)Nc1ccc2c(c1)CCC2		73.7		
	9	45.7		CCc1ccc(NC(=N)N)cc1		310		
	0.036	0.316	5.3	CCOC(CNC(=N)Nc1ccc(Cc2ccc(NC(=N)NCC(OCC)OCC)cc2)cc1)OCC	>4861	> 175	>553	
	0.035	0.102	20.1	N=C(N)Nc1ccc(Sc2ccc(NC(=N)N)cc2)cc1	76	2.66	26	0
	5.7	2.4		CCN(CC)c1ccc(NC(=N)N)cc1		78.1		

IC50 (Ferriprotoporphyrin IX [1]) [µM]	IC50 (Plasmodium falciparum) [µM]	IC50 [3] [µM]	ΔTm [4] [°C]	Structure (SMILES)	Ratio IC50 [2]	IC50 (L6) [µM]	Ratio IC50 [5]	inhibition (Ferriprotoporphyrin IX [6]) [%]
	0.444	4.3	12.8	N=C(N)Nc1ccc(S(=O)(=O)c2ccc(NC(=N)N)cc2)cc1	>500	> 222	>51	
	> 23	155		CC(=O)c1ccc(NC(=N)N)cc1		> 421		
	> 23	146		N=C(N)Nc1ccc2c(c1)OCO2		> 417		
	9	150		N=C(N)Nc1ccc2c(c1)OCCO2		> 391		
	12.2	39.9		Cc1ccc(NC(=N)N)cc1C		190		
	1.6	4.8		N=C(N)Nc1ccc(Nc2ccccc2)cc1		49.5		
	0.032	0.161	15	N=C(N)Nc1ccc(Cc2ccc(NC(=N)N)cc2)cc1	88	2.8	17	0
	10.4	122		N=C(N)Nc1ccc(NC(=O)c2ccccc2)cc1		> 309		
	0.068	0.206	27.6	N=C(N)Nc1ccc(C(=O)c2ccc(NC(=N)N)cc2)cc1	40	2.7	13	
	7.9	48.6		N=C(N)Nc1ccc(N2CCCCC2)cc1		232		
	1.3	5.9		CSc1ccc(NC(=N)N)cc1		240		
	3.8	15.9		N=C(N)Nc1ccc(Cc2ccccc2)cc1		43.9		
	14.8	237		COc1ccc(NC(=N)N)cc1OC		> 388		
	8.7	1.3		N=C(N)Nc1ccc(NC(=S)Nc2ccccc2)cc1		> 225		
	0.018	0.022	29.6	N=C(N)Nc1ccc(Nc2ccc(NC(=N)N)cc2)cc1	36	0.65	30	0
	> 18	14.4		N=C(N)Nc1ccc(C(=O)c2ccccc2)cc1		118		
	3.4	45.4		O=C(Nc1ccccc1)Nc1ccc(NC2=NCCN2)cc1		> 219		
